CHOP UPR activ: activators of apoptotic arm of unfolded protein response (CHOP); 330,000 compounds, 0.34% hits; AID 449763; activation, % at 10 µM; CHO-CHOP luciferase reporter, UPR activation, luminescence; percent of tunicamycin response over DMSO baseline;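 active = at 10 µM dose, activation of 40% or more, normalized to positive control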
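Dosing – one dose, 10 µM in 0.5% DMSO · System – CHO-CHOP cells, stable luciferase reporter of PERK-eIF2a-CHOP signalling · Input – 500 cells/well · Control set – tunicamycin 10 µg/mL final as positive, DMSO-only wells as negative · Timing – 6 h compound treatment, 37 °C · Measure – % activation vs tunicamycin · Technique – luminescence read with Steady-Glo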
Dynein transport: dynein cargo transport inhibition; z-score, hits read low; 220,000 compounds, 0.47% hits; AID 1381; 3617.4 mouse cells, GR-EGFP nuclear translocation imaging; test concentration mostly 20 µM; stimulated with dexamethasone, 1 µM; active compounds read low;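 active = plate z-score of nuclear minus cytoplasmic receptor signal below a set negative limit, without overly bright fluorescence or cell loss, cut at about -3.5 in these data, passing the limit was not always enough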;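 also: z-score of nuclear minus cytoplasmic ring GR-EGFP intensity difference per well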
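medium = tetracycline-free induction medium containing charcoal-stripped FBS | probe or stimulus = dexamethasone, 1.0 µM final | timing = 48 h induction, then 1 h compound, then 30 min agonist, 37 °C | detection = automated 10x imaging of fixed Hoechst-stained cells | read-out basis = nuclear versus cytoplasmic GR-EGFP signal, averaged per well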
XBP1 UPR activ: activators of adaptive arm of unfolded protein response (XBP1); CHO-XBP1 luciferase reporter, IRE1-XBP1 UPR activation, luminescence; percent of tunicamycin response, DMSO as zero; activation, % at 20 µM; 330,000 compounds, 0.33% hits; AID 463104;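 active = versus positive control, 20 µM dose yields 30% or more activation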
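assay system = CHO-XBP1 luciferase reporter cells | amount = 1000 cells/well | buffer or medium = F12 plus 10% FBS | compound dosing = single point, 20 µM final compound, 1% DMSO | incubation = 16-18 h cell attachment at 37 °C, then 6 h compound exposure | detection = Steady-Glo luminescence read | controls = tunicamycin 10 µg/mL and vehicle-only wells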
CHOP inh: inhibitors of CHOP induction in ER stress response | CHO-K1 CHOP-promoter luciferase, tunicamycin-induced, 15-18 h | inhibition, % at 10 µM | 220,000 compounds, 3.8% hits | AID 2732;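 active = compounds that reduced the stress-induced luciferase reporter signal by more than about 70% of percent inhibition, limit read from the data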
Lmaj promast: reduces viability of Leishmania major promastigotes. resazurin fluorescence viability. inhibition, % at 10 µM. 200,000 compounds, 9% hits. AID 1063; in the data active = inhibition above about 50%;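 also: promastigotes grown with compound for 44 hours at 28 °C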
T cruzi repl: T. cruzi replication inhibition. T. cruzi beta-gal in NIH3T3, luminescence, 90 h. inhibition, % (concentration not given with the values). 300,000 compounds, 1.4% hits. AID 1885;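 active = mean inhibition across valid replicates above about 55%, limit read from the data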;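 also: signal also drops with host cell toxicity which is not excluded here; higher percent means less beta-gal luminescence so fewer parasites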
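assay system = mouse NIH/3T3 fibroblasts infected with β-gal-expressing T. cruzi Tulahuen C4 | input = 5,000 NIH/3T3 host cells per well | buffer or medium = DMEM plus 2% FBS | timing = 3 h host attachment, then at least 90 h co-culture | measured by = GalScreen luminescence, 60 min | evaluation = luminescence reflecting intracellular parasite burden, expressed as percent inhibition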
L major 1uM: inhibitors of Leishmania major promastigote growth, repeat at 1 uM | L. major promastigote growth, resazurin fluorescence, 48 h | 1,100 compounds, 13% hits | inhibition, % at 1 µM | AID 1258 | shares compounds with Lmaj promast;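 active = inhibition above about 50% in both repeat tests, limit read from the data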
Large screens that a line does not name were inactive (follow-up assays come after a bar, where shown). This excerpt belongs to a sample that is enriched for hits.

COc1ccc(C(=O)CSc2nnnn2Cc2ccccc2)cc1	none
C=CCn1cccc(/C=C/C(=O)c2ccc(C(C)(C)C)cc2)c1=S	Lmaj promast 100 (no result: CHOP UPR activ, XBP1 UPR activ) | L major 1uM 66
CCOC(=O)C1=Nc2ccccc2C1=[N+]=[N-]	Lmaj promast 79 | L major 1uM inactive
CCCN(CCC)c1nc2ccccc2n2c(C)nnc12	CHOP inh 83, Lmaj promast 82 | L major 1uM inactive
CCOCC(=O)Nc1cc(Cl)ccc1C	none
Cc1ccc(C(O)(COC(=O)C(C)C)COC(=O)C(C)C)c(O)c1	Lmaj promast 60 | L major 1uM inactive
N#CC1=C(N)Oc2cc(N)ccc2C1c1cccnc1 (stereo unspecified)	none
COc1ccc(NC(=O)N2CCN(c3cccc(C(F)(F)F)c3)CC2)cc1OC	none
CCN1CCCC1CN=Cc1c(O)n(-c2ccccc2)c(=O)c2ccccc12 (stereo unspecified)	Lmaj promast 55 | L major 1uM inactive
CCCC(=O)c1ccc2c(c1)OCCO2	none
Cc1c(CCOC(=O)CC23CC4CC(CC(C4)C2)C3)sc[n+]1CC(=O)c1ccccc1	Lmaj promast 91 | L major 1uM inactive
CN(C(=O)c1ccc2c(c1)SC1=NS(=O)(=O)CCN12)C(c1ccccc1)c1ccccc1	Lmaj promast 75 | L major 1uM inactive
Cc1cc(C(C)(C)C)cc(C)c1Cn1c2[n+](c3ccc(C(F)(F)F)cc31)CCCCC2	Lmaj promast 100, T cruzi repl 59 | L major 1uM inactive
O=C(COC(=O)c1ccc(Cl)c(S(=O)(=O)N2CCCCC2)c1)NCC1CCCO1 (stereo unspecified)	none
O=c1cc(N2CCN(c3ccccc3)CC2)[nH]c(=O)n1Cc1ccc(F)cc1	none
CCCCN(C(=O)CSCC(=O)Nc1ccc(C)cc1)c1c(N)n(CCCC)c(=O)[nH]c1=O	none (no result: Dynein transport, CHOP inh, Lmaj promast)
CCOC(=O)c1cc(-c2ccccc2)sc1NC(=O)CN1C(=O)c2ccccc2C1=O	none (no result: CHOP inh)
CCS(=O)(=O)c1nnnn1-c1ccccc1S(C)(=O)=O	Lmaj promast 54 | L major 1uM inactive
COc1ccc(C(c2nnnn2Cc2ccccc2)N2CCN(C(=O)c3ccco3)CC2)cc1OC (stereo unspecified)	none
N#CCN(CC#N)C(=O)C1c2ccccc2Oc2ccccc21	none (no result: Dynein transport, CHOP inh, Lmaj promast)
COc1ccccc1C1=NN(C(=O)c2ccccc2)C(c2ccc(Br)cc2)C1 (stereo unspecified)	none (no result: Dynein transport, CHOP inh, Lmaj promast)
ClCc1nnc(-c2ccccc2)o1	Lmaj promast 101 | L major 1uM inactive
CCCCN(C)CCCNC(=O)c1cc(=O)[nH]c2ccc(S(=O)(=O)N3CCCCC3C)cc12 (stereo unspecified)	none
O=C(Nc1ccccc1N1CCN(C(=O)c2ccccc2)CC1)c1cc(Br)ccc1Cl	none
Cc1ccccc1-n1ncc2c([N+](=O)[O-])cc([N+](=O)[O-])cc21	Lmaj promast 100 | L major 1uM 98
CC(C)(C)C(=O)Nc1ccc(/C=C/C(=O)c2ccco2)cc1	none (no result: Dynein transport, CHOP inh, Lmaj promast)
COc1cc(C(=O)OCC(=O)NC(=O)C2CCCCC2)ccc1OC(F)F	none
Cc1sc(N)c(C#N)c1C	Lmaj promast 51 | L major 1uM inactive
O=C(Nc1ccc(Cl)cc1)Nc1ccc2c(c1)N1CCN=C1S2	Lmaj promast 100 | L major 1uM inactive
O=C(CSc1ncnc2c1nnn2Cc1ccccc1)NC1CCCCC1	none (no result: Dynein transport, CHOP inh, Lmaj promast)
C(=C/c1nccc2c1[nH]c1ccccc12)/c1ccc2c(c1)OCO2	Lmaj promast 96 (no result: CHOP UPR activ, XBP1 UPR activ) | L major 1uM inactive
COc1ccc(-c2cc(Nc3ccccc3NC(=O)C(F)(F)F)n(CCC#N)n2)cc1	Lmaj promast 63 | L major 1uM inactive
CC(=O)OC(COC1C[C@@H]2CC[C@@]1(C)C2(C)C)C[N+]1(C)CCCCC1 (stereo partly specified)	none (no result: Lmaj promast)
CN1CCN(C(=O)Nc2cccc(-c3ccccc3)c2)CC1	none (no result: Lmaj promast)
N#Cc1c(NC(=O)C2CC(c3c(F)cccc3Cl)=NO2)sc2c1CCC2 (stereo unspecified)	Lmaj promast 64 | L major 1uM inactive
CCCCOC(=O)Nc1ccc(S(=O)(=O)Nc2cc(C)nc(C)n2)cc1	none
O=C(/C=C/c1ccc(S(=O)(=O)N2CCOCC2)cc1)NCc1ccccc1F	none (no result: Dynein transport, CHOP inh, Lmaj promast, T cruzi repl)
O=C(CSc1nncs1)Nc1ccc(N2CCCCC2)cc1	none (no result: Dynein transport, CHOP inh, Lmaj promast, T cruzi repl)
C[C@H]1CC[C@H]2C(=O)N3[C@H](c4ccccc4Br)[C@@H](C)CC[C@H]3C(=O)N2[C@@H]1c1ccccc1Br	CHOP inh 85, Lmaj promast 100 | L major 1uM inactive
CN1C(=O)C(c2nnc(Nc3cccc4ccccc34)s2)C2CC1(C)Oc1ccccc12 (stereo unspecified)	Lmaj promast 72 (no result: CHOP UPR activ, XBP1 UPR activ, T cruzi repl) | L major 1uM inactive
CNCCCC1c2ccccc2C=Cc2ccccc21	Lmaj promast 56 | L major 1uM inactive
CC(C)C(NS(=O)(=O)c1cccc2nsnc12)C(=O)Nc1nc2ccc(Cl)cc2s1 (stereo unspecified)	CHOP inh 88, Lmaj promast 90 | L major 1uM inactive
CN(C)CC/C=C1/c2ccc(F)cc2Sc2ccc(Cl)cc21	none (no result: Dynein transport, CHOP inh, Lmaj promast)
CCCOc1ccc(N)cc1N	Lmaj promast 74 | L major 1uM inactive
Cc1cc(C)c(C(=O)CSC2=NC(N)=C(C#N)C3(CCCCC3)C2C(N)=O)cc1C (stereo unspecified)	Lmaj promast 64 | L major 1uM inactive
CCCOc1ccc(/C=C/c2c([N+](=O)[O-])c(=O)n(C)c(=O)n2C)cc1	none (no result: Dynein transport, CHOP inh, Lmaj promast)
Cc1ccc(S(=O)(=O)Cn2nnnc2CN(Cc2ccco2)CC2CCCO2)cc1 (stereo unspecified)	Lmaj promast 53 | L major 1uM inactive
COCCCNC(=O)c1ccc(S(=O)(=O)c2ccc(Cl)cc2)c(NC(C)=O)c1	none (no result: Dynein transport, CHOP inh, Lmaj promast)
Oc1ccc(Cl)cc1Nc1nc(NCC2CCCO2)c2ccccc2n1 (stereo unspecified)	none (no result: Dynein transport, CHOP inh, Lmaj promast)
Cc1cc(Oc2ccc(N)cn2)cc(C)c1Cl	none (no result: Lmaj promast)
CN(C)CCCN=c1cc(-c2ccccc2)oc2ccc(Cl)cc12	Lmaj promast 100 (no result: CHOP UPR activ, XBP1 UPR activ, T cruzi repl) | L major 1uM 89
O=C(Nc1ccc2nc(-c3ccco3)[nH]c2c1)c1cccs1	Lmaj promast 88 | L major 1uM inactive
Cc1c(C(=O)N2CCOCC2)oc2ccc(S(=O)(=O)N3CCCC3)cc12	none
COc1cc(CNCC(C)C)cc(Br)c1OCC(=O)Nc1ccccc1	Lmaj promast 100 | L major 1uM inactive
Cc1cc(C)cc(NC(=O)C2(c3ccccc3)CC2(Cl)Cl)c1 (stereo unspecified)	none

Screening data (PubChem BioAssay)
